High-throughput results deposited in PubChem BioAssay by several laboratories.
GRK2 inh – compounds blocking aptamer binding on GRK2 – biochemical, human GRK2, bead flow cytometry, HTS, primary screen. Beta-adrenergic receptor kinase 1 (Homo sapiens), P25098. FAM-aptamer displacement from GRK2. inhibition of aptamer binding, % at 10 µM. 330,000 compounds, 0.59% hits. AID 488847, 2010;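 active = inhibition of aptamer binding above 40%, roughly 3 SD of noise, on plates passing a quality check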;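 also: median bead fluorescence of bound FAM aptamer so fluorescent compounds give negative values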
NadD block – inhibitors of S. aureus NadD, primary screen, biochemical, colorimetric, uHTS; purified NadD enzyme, colorimetric absorbance read-out; inhibition, % at 20 µM; 360,000 compounds, 0.78% hits; AID 602399, 2012; in the data active = inhibition above about 26%
B2AR ag – beta2AR agonists driving receptor internalization, primary screen, cell-based, FAP fluorogen, flow cytometry; Beta-2 adrenergic receptor (Homo sapiens), P07550; Am2.2-beta2AR cells; response, % (concentration not given with the values); 340,000 compounds, 0.43% hits; AID 504454, 2011;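 active = response above a set limit, near 3 SD of response in nonfluorescent compounds, cut at about 42% in these data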
SENP1 inh – human SENP1 catalytic domain inhibitors, primary screen, biochemical, FRET, uHTS | Sentrin-specific protease 1 (Homo sapiens), Q9P0U3 | inhibition, % at 10 µM | 360,000 compounds, 0.21% hits | recombinant SENP1 catalytic domain, CyPet-SUMO1-YPet FRET cleavage;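 active = inhibition at least 30% at 10 µM, raw YFP signal under a set limit, fluorescence ratio 0.5 to 1.5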
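Controls: no-enzyme wells low, DMSO-plus-enzyme wells high control. Test system: human recombinant His6-tagged SENP1 catalytic domain enzyme. Reagent: SFCypet-SUMO1-SFYpet FRET protein substrate, 25 nM final. Doses: one dose per compound, 10 µM, 0.5% DMSO. Detection: FRET, CFP and YFP emission. Timing: 50 min reaction at room temperature.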
ABHD5-PLIN5 inh – ABHD5-PLIN5 interaction inhibitors, primary screen, cell lysate, split luciferase complementation, luminescence. Perilipin-5 (Homo sapiens) + 1-acylglycerol-3-phosphate O-acyltransferase ABHD5 (Homo …. Split G. princeps luciferase complementation, 4 h. inhibition, % at 4 µM. 360,000 compounds, 0.78% hits;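 active = inhibition above the mean inhibition across every tested compound plus 3 SD, cut at about 22% in these data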
Target sequence (Q00G26 whole entry, looked up): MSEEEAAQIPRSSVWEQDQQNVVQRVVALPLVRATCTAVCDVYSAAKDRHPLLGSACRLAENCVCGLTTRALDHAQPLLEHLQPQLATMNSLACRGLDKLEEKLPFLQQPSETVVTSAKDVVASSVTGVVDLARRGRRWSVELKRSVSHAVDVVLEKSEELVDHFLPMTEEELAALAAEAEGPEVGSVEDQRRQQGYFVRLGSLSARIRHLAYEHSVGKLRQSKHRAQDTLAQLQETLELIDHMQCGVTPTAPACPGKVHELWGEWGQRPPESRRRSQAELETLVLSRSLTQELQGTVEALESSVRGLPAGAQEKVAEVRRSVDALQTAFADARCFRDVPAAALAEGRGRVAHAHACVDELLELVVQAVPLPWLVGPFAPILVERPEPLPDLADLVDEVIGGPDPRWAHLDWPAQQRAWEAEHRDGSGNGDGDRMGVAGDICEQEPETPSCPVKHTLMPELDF
Target sequence (Q8WTS1 whole entry, looked up): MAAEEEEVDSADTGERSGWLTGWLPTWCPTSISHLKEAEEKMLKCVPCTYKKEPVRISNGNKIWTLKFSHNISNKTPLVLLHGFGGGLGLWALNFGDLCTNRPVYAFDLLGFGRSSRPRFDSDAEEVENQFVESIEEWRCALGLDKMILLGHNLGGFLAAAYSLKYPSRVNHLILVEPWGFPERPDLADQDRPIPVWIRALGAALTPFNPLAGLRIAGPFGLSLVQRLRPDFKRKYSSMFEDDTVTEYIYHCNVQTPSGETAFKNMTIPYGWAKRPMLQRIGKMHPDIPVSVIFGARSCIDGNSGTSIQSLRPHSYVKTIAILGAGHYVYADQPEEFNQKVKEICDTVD
GRK2 CP1 – GRK2 aptamer-displacing inhibitors, retest, confirmation, biochemical, cherry pick 1, bead flow cytometry. shares compounds with GRK2 inh. bead-bound GRK2, FAM-aptamer displacement. aptamer displacement, % at 10 µM. 2,000 compounds, 4% hits. AID 504451, 2011;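 active = aptamer displacement above 40%, near three times the noise of non-fluorescent compounds, on plates passing quality checks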;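 also: negative values mostly reflect intrinsic compound fluorescence rather than true enhancement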
Aptamer quench – quenches fluorescent RNA aptamer, GRK2 hit artifact; fluorescence change (kMESF span), kMESF (test concentration not listed); Fluorescent RNA aptamer beads, quenching, flow cytometry; stronger effect = higher value; shares compounds with GRK2 inh; 110 tested, under 10 active; AID 504521;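 active = compounds whose bead fluorescence drops by more than 37 kMESF across the dose range, marking them as dye quenchers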
FAM quench CP1 – aptamer fluorescence quenching in GRK2 counter-screen. shares compounds with GRK2 inh. Carboxyfluorescein RNA aptamer on beads, flow cytometry quenching; stronger effect = lower value. fluorescence response (% of DMSO), % at 10 µM. 2,000 tested, under 10 active. AID 504580;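 active = compounds that quench the bead-bound fluorescent RNA probe, cutting fluorescence to under half of the solvent control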;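 also: counterscreen run without GRK2 so only probe quenching by compound is measured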
GRK2 confirm 2 – GRK2 aptamer-displacing inhibitors, hit retest, confirmation, biochemical, cherry pick 2, bead flow cytometry; shares compounds with GRK2 inh; bead-bound GRK2, FAM-aptamer displacement; inhibition of aptamer binding, % at 10 µM; 360 tested, under 10 active; AID 504782, 2011;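 active = inhibition of aptamer binding above 40%, about triple the noise seen with nonglowing compounds, on plates passing quality control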;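 also: negative values mostly come from compounds that fluoresce themselves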
Aptamer quench 2 – fluorescence quenching of FAM-labeled RNA aptamer, dose response, artefact control for GRK2 aptamer inhibitor project, biochemical, flow cytometry, cherry pick 2; change in fluorescence (kMESF span), kMESF (concentration not given with the values); shares compounds with GRK2 inh; 25 tested, under 10 active; Streptavidin beads;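 active = compounds quenching the bead-bound labeled aptamer, with fluorescence dropping by more than 37 kMESF over the dose range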
FAM quench CP2 – aptamer fluorescence quenching in GRK2 counter-screen; shares compounds with GRK2 inh; carboxyfluorescein RNA aptamer beads, flow cytometry quenching; stronger effect = lower value; fluorescence response vs DMSO, % at 10 µM; 360 tested, under 10 active; AID 588494;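 active = response vs DMSO under 50%, meaning signal dropped by over half, treated as fluorescence quencher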;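 also: labelled aptamer on streptavidin beads without GRK2 as a quench counter-screen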
FAM quench PS1 – quenchers of FAM-labeled RNA aptamer fluorescence, dose response, artefact control for GRK2 aptamer binding project, biochemical, powder set 1, flow cytometry | shares compounds with GRK2 inh | 35 tested, under 10 active | fluorescence ratio to DMSO, % at 11.1 µM | Bead-bound FAM RNA aptamer fluorescence quenching; stronger effect = lower value | AID 588496, 2011;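 active = compounds that dim the fluorescent label, raw bead signal shifting by over 33 units between lowest and highest dose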
Numbers stand for hits. In the library only some 2.5% were active in any assay of this set; here they are far more common.

How did O=C(NN=C(Cc1ccccc1)Cc1ccccc1)c1ccccc1F do in these assays?
GRK2 inh: 86; NadD block: inactive; B2AR ag: inactive; SENP1 inh: inactive; ABHD5-PLIN5 inh: inactive; GRK2 CP1: inactive; FAM quench CP1: inactive

How did O=S(=O)(c1ccccc1OC(F)(F)F)N1CCN(c2ccnc3cc(Cl)ccc23)CC1 do in these assays?
GRK2 inh: 77.0; NadD block: inactive; B2AR ag: inactive; SENP1 inh: inactive; ABHD5-PLIN5 inh: inactive; GRK2 confirm 2: inactive; FAM quench CP2: inactive

What do the screens show for `CCCCOCCCNc1ncnc2c1[nH]c1ccccc12`?
GRK2 inh: 53.0; NadD block: inactive; B2AR ag: inactive; SENP1 inh: inactive; ABHD5-PLIN5 inh: inactive; GRK2 CP1: inactive; FAM quench CP1: inactive

What do the screens show for `CCn1c(=O)c2c(nc3n2CCCN3CCc2ccc(OC)c(OC)c2)n(C)c1=O`?
GRK2 inh: inactive; NadD block: inactive; B2AR ag: inactive; SENP1 inh: inactive; ABHD5-PLIN5 inh: inactive

What do the screens show for `Cc1ccc(S(=O)(=O)N2CCCC2C(=O)NCc2ccncc2)cc1` (centres undefined)?
GRK2 inh: inactive; NadD block: inactive; B2AR ag: inactive; SENP1 inh: inactive; ABHD5-PLIN5 inh: inactive

How did Cc1ccc(S(=O)(=O)Oc2ccccc2[N+](=O)[O-])cc1 do in these assays?
NadD block: inactive; B2AR ag: inactive; SENP1 inh: inactive; ABHD5-PLIN5 inh: inactive

How did CC(CCC(=O)O)C1CC[C@@]2(C)C3C(=O)CC4C(C)(C)C(O)CC[C@]4(C)C3C(=O)C[C@]12C (some centres undefined) do in these assays?
GRK2 inh: 44; NadD block: inactive; B2AR ag: inactive; SENP1 inh: inactive; ABHD5-PLIN5 inh: inactive; GRK2 CP1: inactive; FAM quench CP1: inactive

What do the screens show for `COc1cc(/C=C2\SC(=S)N(NC(C)=O)C2=O)ccc1OC(=O)c1ccco1`?
GRK2 inh: inactive; NadD block: inactive; B2AR ag: inactive; SENP1 inh: inactive; ABHD5-PLIN5 inh: inactive; GRK2 CP1: inactive; FAM quench CP1: inactive

What do the screens show for `CC(C)NS(=O)(=O)c1ccc(OCC(=O)Nc2ccc3c(c2)OCO3)c(Cl)c1`?
GRK2 inh: inactive; NadD block: inactive; B2AR ag: inactive; SENP1 inh: inactive; ABHD5-PLIN5 inh: inactive

How did CCOC(=O)c1ccc(N=c2scc(C)n2CC)cc1 do in these assays?
GRK2 inh: inactive; NadD block: inactive; B2AR ag: inactive; SENP1 inh: inactive; ABHD5-PLIN5 inh: inactive

Results for CC(=O)c1cccc(NC(=O)CCc2nc3sc4c(c3c(=O)[nH]2)CCCC4)c1 ?
GRK2 inh: inactive; NadD block: inactive; B2AR ag: inactive; SENP1 inh: inactive; ABHD5-PLIN5 inh: inactive

How did CCC(CC)C(=O)Nc1ccc(C(=O)c2ccccc2)cc1 do in these assays?
GRK2 inh: 61.0; NadD block: inactive; B2AR ag: inactive; SENP1 inh: inactive; ABHD5-PLIN5 inh: inactive; GRK2 confirm 2: inactive; FAM quench CP2: inactive

Results for O=C(Cn1cc(COc2cc(F)cc(F)c2)nn1)c1ccc(O)cc1 ?
NadD block: inactive; B2AR ag: inactive; SENP1 inh: inactive; ABHD5-PLIN5 inh: inactive

What do the screens show for `NS(=O)(=O)c1ccc(NC(=O)c2ccc(-c3ccccc3)cc2)cc1`?
NadD block: inactive; B2AR ag: inactive; SENP1 inh: inactive; ABHD5-PLIN5 inh: inactive

Results for O=C(CCS(=O)(=O)c1ccc(Br)cc1)NCc1ccco1 ?
GRK2 inh: 63.0; NadD block: inactive; B2AR ag: inactive; SENP1 inh: inactive; ABHD5-PLIN5 inh: inactive; GRK2 CP1: inactive; Aptamer quench: inactive; FAM quench CP1: inactive; Aptamer quench 2: inactive

Results for CCCN1CCN(S(=O)(=O)c2ccc3c(c2)OCCO3)CC1 ?
GRK2 inh: inactive; NadD block: inactive; B2AR ag: inactive; SENP1 inh: inactive; ABHD5-PLIN5 inh: inactive

Results for CCOc1ccccc1N(C)C(=O)CCS(=O)(=O)c1ccc2c(c1)NC(=O)C(C)S2 (centres undefined) ?
GRK2 inh: inactive; NadD block: inactive; B2AR ag: inactive; SENP1 inh: inactive; ABHD5-PLIN5 inh: inactive; GRK2 confirm 2: inactive; FAM quench CP2: inactive

What do the screens show for `CCCCCCCCC[n+]1cccc2c3ccccc3ccc21`?
GRK2 inh: inactive; NadD block: inactive; B2AR ag: inactive; SENP1 inh: inactive; ABHD5-PLIN5 inh: 29

Results for Cc1cc(C)cc(NC(=O)CSc2nc3nc(C)cc(C)n3n2)c1 ?
GRK2 inh: 41; NadD block: inactive; B2AR ag: inactive; SENP1 inh: inactive; ABHD5-PLIN5 inh: inactive; GRK2 CP1: inactive; FAM quench CP1: inactive

How did COC[C@@H]1CCCN1[C@H]1CS(=O)(=O)N[C@@H]1COCc1ccccc1 do in these assays?
NadD block: inactive; SENP1 inh: inactive; ABHD5-PLIN5 inh: inactive

Results for CC1CN(c2nc3ccccc3nc2SCC(=O)Nc2cccc(C(F)(F)F)c2)CC(C)O1 (centres undefined) ?
GRK2 inh: inactive; NadD block: inactive; B2AR ag: inactive; SENP1 inh: inactive; ABHD5-PLIN5 inh: inactive
